# Assay results reported in ChEMBL document CHEMBL1156952, “Synthesis and biological evaluations of novel bendazac lysine analogues as potent anticataract agents” (Bioorg Med Chem Lett, 2010).
# Experiments:
# [1] = Aqueous solubility of the compound; type: physicochemical; conditions: water (aqueous)
# [2] = Anticataract activity against FeCl3/H2O2-induced cataract in rabbit lens assessed as slight degree of opacificaion at 5 mM treated 1 hr before FeCl3/H2O2 challenge measured after 24 hrs; type: functional, Oryctolagus cuniculus, Lens of camera-type eye
# [3] = Anticataract activity against FeCl3/H2O2-induced cataract in rat lens assessed as slight degree of opacificaion at 0.5 mM treated 1 hr before FeCl3/H2O2 challenge measured after 24 hrs; type: functional, Lens of camera-type eye
# Outline: (§1)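 Isolated rat lenses were cultured in DMEM and challenged with FeCl3 (0.02%) plus H2O2 (0.5%). Compounds were added at 0.5 mM to the medium of transparent lenses, with a challenged, untreated control. Lenses were scored as the percentage at each opacification grade (−, +, ++, +++).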
# [4] = Anticataract activity against FeCl3/H2O2-induced cataract in rat lens assessed as extensive mature nuclear opacity at 0.5 mM treated 1 hr before FeCl3/H2O2 challenge measured after 24 hrs; type: functional, Lens of camera-type eye; outline: as §1
# [5] = Anticataract activity against FeCl3/H2O2-induced cataract in rabbit lens assessed as middle degree of opacificaion at 5 mM treated 1 hr before FeCl3/H2O2 challenge measured after 24 hrs; type: functional, Oryctolagus cuniculus, Lens of camera-type eye
# [6] = Anticataract activity against FeCl3/H2O2-induced cataract in rabbit lens assessed as extensive mature nuclear opacity at 0.5 mM treated 1 hr before FeCl3/H2O2 challenge measured after 24 hrs; type: functional, Oryctolagus cuniculus, Lens of camera-type eye
# [7] = Anticataract activity against FeCl3/H2O2-induced cataract in rabbit lens assessed as middle degree of opacificaion at 10 mM treated 1 hr before FeCl3/H2O2 challenge measured after 24 hrs; type: functional, Oryctolagus cuniculus, Lens of camera-type eye
# [8] = Anticataract activity against FeCl3/H2O2-induced cataract in rabbit lens assessed as absence of opacificaion at 0.5 mM treated 1 hr before FeCl3/H2O2 challenge measured after 24 hrs; type: functional, Oryctolagus cuniculus, Lens of camera-type eye
# [9] = Anticataract activity against FeCl3/H2O2-induced cataract in rat lens assessed as absence of opacificaion at 0.5 mM treated 1 hr before FeCl3/H2O2 challenge measured after 24 hrs; type: functional, Lens of camera-type eye; outline: as §1
# [10] = Anticataract activity against FeCl3/H2O2-induced cataract in rabbit lens assessed as extensive mature nuclear opacity at 5 mM treated 1 hr before FeCl3/H2O2 challenge measured after 24 hrs; type: functional, Oryctolagus cuniculus, Lens of camera-type eye
# [11] = Anticataract activity against FeCl3/H2O2-induced cataract in rabbit lens assessed as middle degree of opacificaion at 0.5 mM treated 1 hr before FeCl3/H2O2 challenge measured after 24 hrs; type: functional, Oryctolagus cuniculus, Lens of camera-type eye
# [12] = Anticataract activity against FeCl3/H2O2-induced cataract in rabbit lens assessed as absence of opacificaion at 15 mM treated 1 hr before FeCl3/H2O2 challenge measured after 24 hrs; type: functional, Oryctolagus cuniculus, Lens of camera-type eye
# [13] = Anticataract activity against FeCl3/H2O2-induced cataract in rabbit lens assessed as extensive mature nuclear opacity at 15 mM treated 1 hr before FeCl3/H2O2 challenge measured after 24 hrs; type: functional, Oryctolagus cuniculus, Lens of camera-type eye
# [14] = Anticataract activity against FeCl3/H2O2-induced cataract in rabbit lens assessed as slight degree of opacificaion at 10 mM treated 1 hr before FeCl3/H2O2 challenge measured after 24 hrs; type: functional, Oryctolagus cuniculus, Lens of camera-type eye
# [15] = Anticataract activity against FeCl3/H2O2-induced cataract in rabbit lens assessed as slight degree of opacificaion at 0.5 mM treated 1 hr before FeCl3/H2O2 challenge measured after 24 hrs; type: functional, Oryctolagus cuniculus, Lens of camera-type eye
# [16] = Anticataract activity against FeCl3/H2O2-induced cataract in rabbit lens assessed as slight degree of opacificaion at 15 mM treated 1 hr before FeCl3/H2O2 challenge measured after 24 hrs; type: functional, Oryctolagus cuniculus, Lens of camera-type eye
# [17] = Anticataract activity against FeCl3/H2O2-induced cataract in rabbit lens assessed as absence of opacificaion at 5 mM treated 1 hr before FeCl3/H2O2 challenge measured after 24 hrs; type: functional, Oryctolagus cuniculus, Lens of camera-type eye
# [18] = Anticataract activity against FeCl3/H2O2-induced cataract in rabbit lens assessed as absence of opacificaion at 10 mM treated 1 hr before FeCl3/H2O2 challenge measured after 24 hrs; type: functional, Oryctolagus cuniculus, Lens of camera-type eye
# [19] = Anticataract activity against FeCl3/H2O2-induced cataract in rat lens assessed as middle degree of opacificaion at 0.5 mM treated 1 hr before FeCl3/H2O2 challenge measured after 24 hrs; type: functional, Lens of camera-type eye; outline: as §1
# [20] = Anticataract activity against FeCl3/H2O2-induced cataract in rabbit lens assessed as extensive mature nuclear opacity at 10 mM treated 1 hr before FeCl3/H2O2 challenge measured after 24 hrs; type: functional, Oryctolagus cuniculus, Lens of camera-type eye
# [21] = Anticataract activity against FeCl3/H2O2-induced cataract in rabbit lens assessed as middle degree of opacificaion at 15 mM treated 1 hr before FeCl3/H2O2 challenge measured after 24 hrs; type: functional, Oryctolagus cuniculus, Lens of camera-type eye
compound,measurement,setting,value
N[C@@H](Cc1c[nH]cn1)C(=O)O.O=C(O)C(Oc1nn(Cc2cccc(Cl)c2)c2ccccc12)C(=O)O,solubility,[1],115 mg/mL
N[C@@H](Cc1c[nH]cn1)C(=O)O.O=C(O)C(Oc1nn(Cc2ccccc2)c2ccccc12)C(=O)O,Activity,[2],70%
same,Activity,[3],85%
same,solubility,[1],180 mg/mL
same,Activity,[4],0%
same,Activity,[5],0%
same,Activity,[6],0%
same,Activity,[7],0%
same,Activity,[8],0%
same,Activity,[9],0%
same,Activity,[10],0%
same,Activity,[11],35%
same,Activity,[12],100%
same,Activity,[13],0%
same,Activity,[14],10%
same,Activity,[15],65%
same,Activity,[16],0%
same,Activity,[17],30%
same,Activity,[18],90%
same,Activity,[19],15%
same,Activity,[20],0%
same,Activity,[21],0%
O=C(O)C(Oc1nn(Cc2ccccc2)c2ccccc12)C(=O)O,solubility,[1],< 1 mg/mL
O=C([O-])C(Oc1nn(Cc2cccc(Cl)c2)c2ccccc12)C(=O)[O-].[K+].[K+],solubility,[1],< 1 mg/mL
O=C(O)C(Oc1nn(Cc2cccc(F)c2)c2ccccc12)C(=O)O,solubility,[1],2 mg/mL
O=C([O-])C(Oc1nn(Cc2ccc(Cl)cc2)c2ccccc12)C(=O)[O-].[Na+].[Na+],solubility,[1],< 1 mg/mL
NCCCC[C@H](N)C(=O)O.O=C(O)C(Oc1nn(Cc2ccccc2)c2ccccc12)C(=O)O,Activity,[3],15%
same,solubility,[1],123 mg/mL
same,Activity,[4],15%
same,Activity,[6],35%
same,Activity,[8],0%
same,Activity,[9],0%
same,Activity,[11],35%
same,Activity,[15],30%
same,Activity,[19],70%
Cc1ccc(Cn2nc(OC(C(=O)O)C(=O)O)c3ccccc32)cc1.NCCCC[C@H](N)C(=O)O,solubility,[1],57.4 mg/mL
O=C(O)C(Oc1nn(Cc2cccc(Cl)c2)c2ccccc12)C(=O)O,solubility,[1],< 1 mg/mL
Cc1ccc(Cn2nc(OC(C(=O)[O-])C(=O)[O-])c3ccccc32)cc1.[Na+].[Na+],solubility,[1],< 1 mg/mL
O=C(O)COc1nn(Cc2ccccc2)c2ccccc12 [BENDAZAC],solubility,[1],< 1 mg/mL
NCCCC[C@H](N)C(=O)O.O=C(O)C(Oc1nn(Cc2cccc(F)c2)c2ccccc12)C(=O)O,Activity,[3],55%
same,solubility,[1],134 mg/mL
same,Activity,[4],0%
same,Activity,[9],0%
same,Activity,[19],45%
O=C([O-])C(Oc1nn(Cc2cccc(F)c2)c2ccccc12)C(=O)[O-].[K+].[K+],solubility,[1],2.4 mg/mL
Cc1ccc(Cn2nc(OC(C(=O)O)C(=O)O)c3ccccc32)cc1.N[C@@H](Cc1c[nH]cn1)C(=O)O,solubility,[1],71 mg/mL
O=C([O-])C(Oc1nn(Cc2ccccc2)c2ccccc12)C(=O)[O-].[Na+].[Na+],Activity,[3],80%
same,solubility,[1],3 mg/mL
same,Activity,[4],0%
same,Activity,[6],0%
same,Activity,[8],0%
same,Activity,[9],0%
same,Activity,[11],40%
same,Activity,[15],60%
same,Activity,[19],20%
